{"source": "ChEMBL document CHEMBL1165899", "about": "“Synthesis and antitumor evaluation of novel cyclic arylsulfonylureas: ADME-T and pharmacophore prediction” (2010)", "type_in_all_cases": "functional", "key": {"[1]": {"system": "SK-MEL-5", "test": "Growth inhibition of human SK-MEL-5 cells at 10 uM after 48 hrs by sulforhodamine B assay relative to control", "conditions": "SK-MEL-5, 48 h, read-out: GI"}, "[2]": {"system": "SK-MEL-28", "test": "Growth inhibition of human SK-MEL-28 cells at 10 uM after 48 hrs by sulforhodamine B assay relative to control", "conditions": "SK-MEL-28, 48 h, read-out: GI"}, "[3]": {"system": "SK-MEL-2", "test": "Growth inhibition of human SK-MEL-2 cells at 10 uM after 48 hrs by sulforhodamine B assay relative to control", "conditions": "SK-MEL-2, 48 h, read-out: GI"}, "[4]": {"system": "Malme-3M", "test": "Growth inhibition of human MALME-3M cells at 10 uM after 48 hrs by sulforhodamine B assay relative to control", "conditions": "read-out: GI"}, "[5]": {"system": "LOX IMVI", "test": "Growth inhibition of human LOXIMVI cells at 10 uM after 48 hrs by sulforhodamine B assay relative to control", "conditions": "read-out: GI"}, "[6]": {"system": "UO-31", "test": "Growth inhibition of human UO31 cells at 10 uM after 48 hrs by sulforhodamine B assay relative to control", "conditions": "UO-31, 48 h, read-out: GI", "procedure,_shortened": "(§1)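 NCI 60-cell-line single-dose screen at 10 µM. Cells were plated at 5000–40,000 cells/well according to doubling time, in medium with 2 mM L-glutamine, and held 24 h at 37 °C, 5% CO₂, 100% humidity before drug. Time-zero plates were TCA-fixed. Exposure was 48 h, then TCA fixation and sulforhodamine B staining for 10 min, acetic acid washes, 10 mM trizma solubilization and A515. % inhibition = 100 − % activity, where 100% is the DMSO-solvent control.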"}, "[7]": {"system": "SN12C", "test": "Growth inhibition of human SN12C cells at 10 uM after 48 hrs by sulforhodamine B assay relative to control", "conditions": "read-out: GI"}, "[8]": {"system": "RXF 393", "test": "Growth inhibition of human RXF393 cells at 10 uM after 48 hrs by sulforhodamine B assay relative to control", "conditions": "RXF 393, 48 h, read-out: GI"}, "[9]": {"system": "ACHN", "test": "Growth inhibition of human ACHN cells at 10 uM after 48 hrs by sulforhodamine B assay relative to control", "conditions": "read-out: GI"}, "[10]": {"system": "786-0", "test": "Growth inhibition of human 786-0 cells at 10 uM after 48 hrs by sulforhodamine B assay relative to control", "conditions": "786-0, 48 h, read-out: GI"}, "[11]": {"system": "SR", "test": "Growth inhibition of human SR cells at 10 uM after 48 hrs by sulforhodamine B assay relative to control", "conditions": "read-out: GI"}, "[12]": {"test": "Growth inhibition of human […] cells at 10 uM after 48 hrs by sulforhodamine B assay relative to control", "conditions": "read-out: GI"}, "[13]": {"system": "CCRF-CEM", "test": "Growth inhibition of human CCRF-CEM cells at 10 uM after 48 hrs by sulforhodamine B assay relative to control", "conditions": "read-out: GI"}, "[14]": {"system": "DU-145", "test": "Growth inhibition of human DU145 cells at 10 uM after 48 hrs by sulforhodamine B assay relative to control", "conditions": "DU-145, 48 h, read-out: GI"}, "[15]": {"system": "SK-OV-3", "test": "Growth inhibition of human SKOV3 cells at 10 uM after 48 hrs by sulforhodamine B assay relative to control", "conditions": "SK-OV-3, 48 h, read-out: GI"}, "[16]": {"system": "OVCAR-8", "test": "Growth inhibition of human OVCAR8 cells at 10 uM after 48 hrs by sulforhodamine B assay relative to control", "conditions": "OVCAR-8, 48 h, read-out: GI"}, "[17]": {"system": "OVCAR-5", "test": "Growth inhibition of human OVCAR5 cells at 10 uM after 48 hrs by sulforhodamine B assay relative to control", "conditions": "OVCAR-5, 48 h, read-out: GI"}, "[18]": {"system": "OVCAR-3", "test": "Growth inhibition of human OVCAR-3 cells at 10 uM after 48 hrs by sulforhodamine B assay relative to control", "conditions": "OVCAR-3, 48 h, read-out: GI"}, "[19]": {"system": "NCI/ADR-RES", "test": "Growth inhibition of human NCI/ADR-RES cells at 10 uM after 48 hrs by sulforhodamine B assay relative to control", "conditions": "read-out: GI"}, "[20]": {"system": "MDA-MB-231", "test": "Growth inhibition of human MDA-MB-231 cells at 10 uM after 48 hrs by sulforhodamine B assay relative to control", "conditions": "MDA-MB-231, 48 h, read-out: GI"}, "[21]": {"system": "MCF7", "test": "Growth inhibition of human MCF7 cells at 10 uM after 48 hrs by sulforhodamine B assay relative to control", "conditions": "MCF7, 48 h, read-out: GI"}, "[22]": {"test": "Growth inhibition of human Hs 578T cells at 10 uM after 48 hrs by sulforhodamine B assay relative to control", "conditions": "read-out: GI"}, "[23]": {"system": "SW-620", "test": "Growth inhibition of human SW620 cells at 10 uM after 48 hrs by sulforhodamine B assay relative to control", "conditions": "SW-620, 48 h, read-out: GI", "procedure,_shortened": "as §1"}, "[24]": {"system": "HT-29", "test": "Growth inhibition of human HT-29 cells at 10 uM after 48 hrs by sulforhodamine B assay relative to control", "conditions": "HT-29, 48 h, read-out: GI"}, "[25]": {"system": "HCT-15", "test": "Growth inhibition of human HCT15 cells at 10 uM after 48 hrs by sulforhodamine B assay relative to control", "conditions": "HCT-15, 48 h, read-out: GI"}, "[26]": {"system": "NCI-H522", "test": "Growth inhibition of human NCI-H522 cells at 10 uM after 48 hrs by sulforhodamine B assay relative to control", "conditions": "NCI-H522, 48 h, read-out: GI"}, "[27]": {"system": "NCI-H322M", "test": "Growth inhibition of human NCI-H322M cells at 10 uM after 48 hrs by sulforhodamine B assay relative to control", "conditions": "read-out: GI"}, "[28]": {"system": "NCI-H23", "test": "Growth inhibition of human NCI-H23 cells at 10 uM after 48 hrs by sulforhodamine B assay relative to control", "conditions": "NCI-H23, 48 h, read-out: GI"}, "[29]": {"system": "HOP-92", "test": "Growth inhibition of human HOP92 cells at 10 uM after 48 hrs by sulforhodamine B assay relative to control", "conditions": "HOP-92, 48 h, read-out: GI"}, "[30]": {"system": "SF-268", "test": "Growth inhibition of human SF268 cells at 10 uM after 48 hrs by sulforhodamine B assay relative to control", "conditions": "SF-268, 48 h, read-out: GI"}, "[31]": {"system": "SF-295", "test": "Growth inhibition of human SF295 cells at 10 uM after 48 hrs by sulforhodamine B assay relative to control", "conditions": "SF-295, 48 h, read-out: GI"}, "[32]": {"system": "SNB-19", "test": "Growth inhibition of human SNB19 cells at 10 uM after 48 hrs by sulforhodamine B assay relative to control", "conditions": "SNB-19, 48 h, read-out: GI"}, "[33]": {"system": "SNB-75", "test": "Growth inhibition of human SNB75 cells at 10 uM after 48 hrs by sulforhodamine B assay relative to control", "conditions": "SNB-75, 48 h, read-out: GI"}, "[34]": {"system": "U-251", "test": "Growth inhibition of human U251 cells at 10 uM after 48 hrs by sulforhodamine B assay relative to control", "conditions": "U-251, 48 h, read-out: GI", "procedure,_shortened": "as §1"}, "[35]": {"system": "UACC-62", "test": "Growth inhibition of human UACC62 cells at 10 uM after 48 hrs by sulforhodamine B assay relative to control", "conditions": "UACC-62, 48 h, read-out: GI", "procedure,_shortened": "as §1"}}, "data": [{"smiles": "CN(C)c1ccc(/C=C2\\NC(=O)N(S(=O)(=O)c3ccc(Cl)cc3)C2=O)cc1", "values": [{"measurement": "inhibition of growth at 10 µM", "setting": "[1]", "value": -3.11, "unit": "%"}, {"measurement": "inhibition of growth at 10 µM", "setting": "[2]", "value": -4.69, "unit": "%"}, {"measurement": "inhibition of growth at 10 µM", "setting": "[3]", "value": 1.29, "unit": "%"}, {"measurement": "inhibition of growth at 10 µM", "setting": "[4]", "value": -49.7, "unit": "%"}, {"measurement": "inhibition of growth at 10 µM", "setting": "[5]", "value": 6.44, "unit": "%"}, {"measurement": "inhibition of growth at 10 µM", "setting": "[6]", "value": 5.5, "unit": "%"}, {"measurement": "inhibition of growth at 10 µM", "setting": "[7]", "value": 0.04, "unit": "%"}, {"measurement": "inhibition of growth at 10 µM", "setting": "[8]", "value": 95.7, "unit": "%"}, {"measurement": "inhibition of growth at 10 µM", "setting": "[9]", "value": -5.38, "unit": "%"}, {"measurement": "inhibition of growth at 10 µM", "setting": "[10]", "value": -0.44, "unit": "%"}, {"measurement": "inhibition of growth at 10 µM", "setting": "[11]", "value": 34.7, "unit": "%"}, {"measurement": "inhibition of growth at 10 µM", "setting": "[12]", "value": -6.72, "unit": "%"}, {"measurement": "inhibition of growth at 10 µM", "setting": "[13]", "value": 2.95, "unit": "%"}, {"measurement": "inhibition of growth at 10 µM", "setting": "[14]", "value": -4.25, "unit": "%"}, {"measurement": "inhibition of growth at 10 µM", "setting": "[15]", "value": -8.45, "unit": "%"}, {"measurement": "inhibition of growth at 10 µM", "setting": "[16]", "value": -8.63, "unit": "%"}, {"measurement": "inhibition of growth at 10 µM", "setting": "[17]", "value": -4.44, "unit": "%"}, {"measurement": "inhibition of growth at 10 µM", "setting": "[18]", "value": -13.9, "unit": "%"}, {"measurement": "inhibition of growth at 10 µM", "setting": "[19]", "value": -6.33, "unit": "%"}, {"measurement": "inhibition of growth at 10 µM", "setting": "[20]", "value": -2.18, "unit": "%"}, {"measurement": "inhibition of growth at 10 µM", "setting": "[21]", "value": -6.37, "unit": "%"}, {"measurement": "inhibition of growth at 10 µM", "setting": "[22]", "value": 14.1, "unit": "%"}, {"measurement": "inhibition of growth at 10 µM", "setting": "[23]", "value": -1.96, "unit": "%"}, {"measurement": "inhibition of growth at 10 µM", "setting": "[24]", "value": -2.64, "unit": "%"}, {"measurement": "inhibition of growth at 10 µM", "setting": "[25]", "value": 1.55, "unit": "%"}, {"measurement": "inhibition of growth at 10 µM", "setting": "[26]", "value": 9.78, "unit": "%"}, {"measurement": "inhibition of growth at 10 µM", "setting": "[27]", "value": -16.5, "unit": "%"}, {"measurement": "inhibition of growth at 10 µM", "setting": "[28]", "value": -1.8, "unit": "%"}, {"measurement": "inhibition of growth at 10 µM", "setting": "[29]", "value": 11.2, "unit": "%"}, {"measurement": "inhibition of growth at 10 µM", "setting": "[30]", "value": -21.6, "unit": "%"}, {"measurement": "inhibition of growth at 10 µM", "setting": "[31]", "value": -8.92, "unit": "%"}, {"measurement": "inhibition of growth at 10 µM", "setting": "[32]", "value": -6.78, "unit": "%"}, {"measurement": "inhibition of growth at 10 µM", "setting": "[33]", "value": -5.55, "unit": "%"}, {"measurement": "inhibition of growth at 10 µM", "setting": "[34]", "value": -0.69, "unit": "%"}, {"measurement": "inhibition of growth at 10 µM", "setting": "[35]", "value": 3.93, "unit": "%"}]}]}
